Each structure is given as a SMILES string. In brackets after ≈: the same amount, converted by molar mass.

One test deals with B16-F10. The test can be described thus: Antiproliferative activity against mouse B16F10 cells assessed as inhibition of serum-stimulated cell growth after 48 hrs by MTT assay. The test is classed as functional, cell-based. The following applies: B16-F10, 48 h. The essentials: (§1)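 Cells exposed to compound at final concentrations from 0.01 to 100 (µg/mL per text) for 48 h. MTT (5 mg/mL in PBS) added for 6 h, then 10% SDS in 0.01 N HCl for a further 4 h at 37 °C. Absorbance read at 570 nm; survival expressed relative to untreated cells.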
In general terms: Tetrazolium assays rely on reduction of a dye to a coloured formazan, in cell work by metabolically active cells.

For a further test, the system named is A549. The test is described as follows: Antiproliferative activity against human A549 cells after 48 hrs by MTT assay. Format: functional, cell-based. The note with it: A549, 48 h. The essentials:
as §1

The test system of the next test is A431 (Homo sapiens). The test is described as follows: Antiproliferative activity against human A431 cells expressing EGFR assessed as inhibition of basal cell growth after 48 hrs by MTT assay. The following applies: A431, 48 h.
The target of test [1] is Epidermal growth factor receptor (Homo sapiens, UniProt P00533). The test can be described thus: Inhibition of recombinant EGFR expressed in baculovirus infected Sf9 cells after 1 hr by DELFIA/time-resolved fluorimetry assay.
Chain of Epidermal growth factor receptor (P00533 whole entry): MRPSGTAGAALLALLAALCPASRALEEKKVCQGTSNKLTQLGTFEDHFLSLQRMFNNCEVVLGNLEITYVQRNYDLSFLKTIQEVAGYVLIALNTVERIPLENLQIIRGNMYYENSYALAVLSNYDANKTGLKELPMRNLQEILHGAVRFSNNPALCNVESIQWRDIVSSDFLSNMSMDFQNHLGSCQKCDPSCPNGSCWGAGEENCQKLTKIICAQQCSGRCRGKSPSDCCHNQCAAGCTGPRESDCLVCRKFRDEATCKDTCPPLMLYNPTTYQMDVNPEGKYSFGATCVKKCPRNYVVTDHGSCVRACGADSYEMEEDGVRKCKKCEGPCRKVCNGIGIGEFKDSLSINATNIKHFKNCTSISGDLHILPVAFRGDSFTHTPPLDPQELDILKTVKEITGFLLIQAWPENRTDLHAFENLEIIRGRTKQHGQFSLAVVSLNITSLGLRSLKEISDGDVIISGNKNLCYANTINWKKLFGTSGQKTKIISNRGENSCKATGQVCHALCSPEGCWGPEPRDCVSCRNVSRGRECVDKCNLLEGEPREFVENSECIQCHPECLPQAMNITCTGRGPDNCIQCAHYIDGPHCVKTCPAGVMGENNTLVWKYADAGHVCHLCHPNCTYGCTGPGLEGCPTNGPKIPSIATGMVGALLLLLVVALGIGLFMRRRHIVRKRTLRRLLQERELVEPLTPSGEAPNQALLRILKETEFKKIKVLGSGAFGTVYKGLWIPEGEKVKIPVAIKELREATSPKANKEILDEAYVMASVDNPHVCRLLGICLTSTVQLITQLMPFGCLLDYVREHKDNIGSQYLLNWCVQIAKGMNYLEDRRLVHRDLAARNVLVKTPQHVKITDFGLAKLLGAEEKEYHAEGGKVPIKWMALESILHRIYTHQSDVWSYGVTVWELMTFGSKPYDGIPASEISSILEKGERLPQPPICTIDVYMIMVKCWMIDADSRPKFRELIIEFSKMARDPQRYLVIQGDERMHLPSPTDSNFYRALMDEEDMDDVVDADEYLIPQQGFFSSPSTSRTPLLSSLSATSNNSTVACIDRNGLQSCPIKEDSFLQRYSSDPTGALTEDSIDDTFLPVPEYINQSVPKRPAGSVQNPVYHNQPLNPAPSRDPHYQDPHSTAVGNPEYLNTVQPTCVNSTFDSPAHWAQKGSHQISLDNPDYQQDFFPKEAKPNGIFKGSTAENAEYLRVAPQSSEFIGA

Regarding `O=C(/C=C/c1cccs1)Nc1ccc2ncnc(Nc3cccc(Cl)c3)c2c1`, the half-maximal inhibitory concentration (IC50) (in general, the concentration that inhibits the measured activity by half) with B16-F10 is 4.26 µg/mL (≈ 10.5 µM); in the test with A549, 9.23 µg/mL (≈ 22.7 µM).
On to `O=C(/C=C/c1ccccc1[N+](=O)[O-])Nc1ccc2ncnc(Nc3cccc(Cl)c3)c2c1`, for which the IC50 stood at 0.75 µM in the test on A431 (Homo sapiens), 0.3 µg/mL (≈ 0.673 µM) in the test with B16-F10 and 0.78 µg/mL (≈ 1.75 µM) with A549.
Regarding `O=C(/C=C/c1ccc(Br)cc1)Nc1ccc2ncnc(Nc3cccc(Br)c3)c2c1`, the figures for the IC50 with B16-F10 and in the test with A549 were 10.7 µg/mL (≈ 20.3 µM) and 15.3 µg/mL (≈ 29.2 µM), respectively.
As to `O=C(/C=C/c1ccccc1Br)Nc1ccc2ncnc(Nc3cccc(Br)c3)c2c1`, the IC50 was found to be 4.28 µM in test [1], 0.92 µg/mL (≈ 1.76 µM) in the test with B16-F10 and 2.38 µg/mL (≈ 4.54 µM) in the test with A549.
As to `O=C(/C=C/c1ccccc1Br)Nc1ccc2ncnc(Nc3cccc(Cl)c3)c2c1`, the IC50 is 1.65 µg/mL (≈ 3.44 µM) with B16-F10 and 5.63 µg/mL (≈ 11.7 µM) with A549.
As for `COc1ccc(/C=C/C(=O)Nc2ccc3ncnc(Nc4cccc(Br)c4)c3c2)cc1`, the half-maximal inhibitory concentration (IC50) in test [1] came to 7.22 µM; in the test on B16-F10 it was 1.24 µg/mL (≈ 2.61 µM); with A549 it was 3.36 µg/mL (≈ 7.07 µM).
Regarding `O=C(/C=C/c1ccc(Br)cc1)Nc1ccc2ncnc(Nc3cccc(Cl)c3)c2c1`, the IC50 in test [1] is 3.49 µM; in the test with B16-F10, 0.75 µg/mL (≈ 1.56 µM); with A549 it was 1.86 µg/mL (≈ 3.88 µM).
Turning to `Nc1ccc2ncnc(Nc3cccc(Br)c3)c2c1`, the half-inhibitory concentration (IC50) in the test on A431 (Homo sapiens) came out at 42 µM.
As to `O=C(/C=C/c1ccccc1)Nc1ccc2ncnc(Nc3cccc(Br)c3)c2c1`, the IC50 was 1.45 µg/mL (≈ 3.26 µM) in the test with B16-F10 and 3.96 µg/mL (≈ 8.89 µM) with A549.
Turning to `Cc1ccc(/C=C/C(=O)Nc2ccc3ncnc(Nc4cccc(Cl)c4)c3c2)cc1`, the IC50 stood at 2.02 µg/mL (≈ 4.87 µM) with B16-F10 and 6.03 µg/mL (≈ 14.5 µM) with A549.
Turning to `C#Cc1cccc(Nc2ncnc3cc(OCCOC)c(OCCOC)cc23)c1` [ERLOTINIB], in the test with B16-F10, the concentration for half-maximal inhibition (IC50) stood at 0.02 µg/mL (≈ 0.0508 µM).
Turning to `O=C(/C=C/c1cccc([N+](=O)[O-])c1)Nc1ccc2ncnc(Nc3cccc(Cl)c3)c2c1`, the IC50 in the test with A431 (Homo sapiens) is 0.49 µM; in test [1] it was 0.19 µM.
As to `O=C(/C=C/c1cccc([N+](=O)[O-])c1)Nc1ccc2ncnc(Nc3cccc(Br)c3)c2c1`, the IC50 in the test with A431 (Homo sapiens) was 0.33 µM; in test [1] it was 0.12 µM.
For `Cc1ccc(/C=C/C(=O)Nc2ccc3ncnc(Nc4cccc(Br)c4)c3c2)cc1`, the half-inhibitory concentration (IC50) in the test on B16-F10 turned out to be 1.39 µg/mL (≈ 3.03 µM); in the test on A549 it was 3.01 µg/mL (≈ 6.55 µM).
As to `COc1ccccc1/C=C/C(=O)Nc1ccc2ncnc(Nc3cccc(Br)c3)c2c1`, the values for the 50% inhibitory concentration (IC50) (in test [1]; with B16-F10; with A549) were 7.71 µM, 1.28 µg/mL (≈ 2.69 µM) and 3.55 µg/mL (≈ 7.47 µM), respectively.
As for `COc1cccc(/C=C/C(=O)Nc2ccc3ncnc(Nc4cccc(Cl)c4)c3c2)c1`, the IC50 in test [1] is 6.63 µM; in the test on B16-F10 it was 1.05 µg/mL (≈ 2.44 µM); in the test with A549, 2.58 µg/mL (≈ 5.99 µM).
As to `O=C(/C=C/c1ccccc1Cl)Nc1ccc2ncnc(Nc3cccc(Br)c3)c2c1`, the concentration for half-maximal inhibition (IC50) with B16-F10 came to 2 µg/mL (≈ 4.17 µM); in the test with A549 it was 6.63 µg/mL (≈ 13.8 µM).
On the same counts, the results for `O=C(/C=C/c1cccs1)Nc1ccc2ncnc(Nc3cccc(Br)c3)c2c1` are 2.51 µg/mL (≈ 5.56 µM) and 4.66 µg/mL (≈ 10.3 µM).
Regarding `O=C(/C=C/c1ccccc1Cl)Nc1ccc2ncnc(Nc3cccc(Cl)c3)c2c1`, the values for the half-inhibitory concentration (IC50) with B16-F10 and in the test with A549 were 1.74 µg/mL (≈ 4 µM) and 4.58 µg/mL (≈ 10.5 µM), respectively.
Consider `Nc1ccc2ncnc(Nc3cccc(Cl)c3)c2c1`, for which the IC50 in the test with A431 (Homo sapiens) stood at 47 µM.
For the molecule `O=C(/C=C/c1ccc(Cl)cc1)Nc1ccc2ncnc(Nc3cccc(Cl)c3)c2c1`, the figures for the IC50 in the test with B16-F10 and in the test with A549 were 9.97 µg/mL (≈ 22.9 µM) and 12.4 µg/mL (≈ 28.6 µM), respectively.
As for `O=C(/C=C/c1ccccc1)Nc1ccc2ncnc(Nc3cccc(Cl)c3)c2c1`, the figures for the half-maximal inhibitory concentration (IC50) (in test [1]; in the test on B16-F10; with A549) were 3.61 µM, 0.68 µg/mL (≈ 1.7 µM) and 1.58 µg/mL (≈ 3.94 µM), respectively.
`O=C(/C=C/c1ccc([N+](=O)[O-])cc1)Nc1ccc2ncnc(Nc3cccc(Cl)c3)c2c1`: the concentration for half-maximal inhibition (IC50) with A431 (Homo sapiens) was 2.13 µM; in test [1], 3.45 µM; in the test on B16-F10 it was 2.05 µg/mL (≈ 4.6 µM); in the test with A549 it was 5.26 µg/mL (≈ 11.8 µM).
With `O=C(/C=C/c1ccccc1[N+](=O)[O-])Nc1ccc2ncnc(Nc3cccc(Br)c3)c2c1`, the half-inhibitory concentration (IC50) with A431 (Homo sapiens) amounted to 0.98 µM; in test [1] it was 1.02 µM; with B16-F10 it was 0.338 µg/mL (≈ 0.689 µM); in the test with A549, 0.92 µg/mL (≈ 1.88 µM).
Turning to `O=C(/C=C/c1cccc2ccccc12)Nc1ccc2ncnc(Nc3cccc(Cl)c3)c2c1`, the half-maximal inhibitory concentration (IC50) in test [1] turned out to be 2.81 µM; in the test on B16-F10 it was 0.671 µg/mL (≈ 1.49 µM); with A549, 1.49 µg/mL (≈ 3.3 µM).
As for `COc1cccc(/C=C/C(=O)Nc2ccc3ncnc(Nc4cccc(Br)c4)c3c2)c1`, the figures for the IC50 (in test [1]; in the test on B16-F10; in the test with A549) were 6.02 µM, 0.87 µg/mL (≈ 1.83 µM) and 2.05 µg/mL (≈ 4.31 µM), respectively.
With `O=C(/C=C/c1ccc([N+](=O)[O-])cc1)Nc1ccc2ncnc(Nc3cccc(Br)c3)c2c1`, the IC50 in the test on A431 (Homo sapiens) was 1.34 µM; in test [1], 5.16 µM; with B16-F10, 0.981 µg/mL (≈ 2 µM); with A549, 1.85 µg/mL (≈ 3.77 µM).
Turning to `O=C(/C=C/c1ccc(Cl)cc1)Nc1ccc2ncnc(Nc3cccc(Br)c3)c2c1`, the figures for the IC50 (in test [1]; in the test with B16-F10; with A549) were 1.21 µM, 0.38 µg/mL (≈ 0.792 µM) and 1.06 µg/mL (≈ 2.21 µM), respectively.

The values are drawn from ChEMBL document CHEMBL1811883, “The combination of 4-anilinoquinazoline and cinnamic acid: a novel mode of binding to the epidermal growth factor receptor tyrosine kinase” (Bioorg Med Chem, 2011).
